ARNT-TACC3 inh: disruptors of human ARNT/TACC3 interaction. hit rate 0.66% among 390,000. Q9Y6A5. AlphaScreen His-ARNT PAS-B/GST-TACC3 binding, luminescence; TACC3 fragment carries E629A point mutation. inhibition, % at 9.99 µM;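 active means mean inhibition of replicates at least 50% and at least half of replicates each reaching 50%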
PGC1a acetyl inh: PGC1a acetylation modulation, inhibitor mode; U2OS PGC1a acetylation, AlphaScreen anti-acetyl-lysine; with virally co-expressed GCN5 acetyltransferase; inhibition, % at 15.6 µM; hit rate 0.17% among 350,000;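 active means every replicate shows inhibition of at least 40%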
ERAP1 inh: ERAP1 (human) enzyme inhibition. inhibition, % at 10.7 µM. recombinant ERAP1, Leu-AMC fluorescence, 60 min. Q9NZ08. hit rate 0.15% among 340,000. AID 652197;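 active means mean replicate inhibition of at least 30%, or all replicates individually reaching that 30% level; inactive means mean below 30% and not every replicate reaching it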
Target sequence (Q9NZ08 whole entry, looked up): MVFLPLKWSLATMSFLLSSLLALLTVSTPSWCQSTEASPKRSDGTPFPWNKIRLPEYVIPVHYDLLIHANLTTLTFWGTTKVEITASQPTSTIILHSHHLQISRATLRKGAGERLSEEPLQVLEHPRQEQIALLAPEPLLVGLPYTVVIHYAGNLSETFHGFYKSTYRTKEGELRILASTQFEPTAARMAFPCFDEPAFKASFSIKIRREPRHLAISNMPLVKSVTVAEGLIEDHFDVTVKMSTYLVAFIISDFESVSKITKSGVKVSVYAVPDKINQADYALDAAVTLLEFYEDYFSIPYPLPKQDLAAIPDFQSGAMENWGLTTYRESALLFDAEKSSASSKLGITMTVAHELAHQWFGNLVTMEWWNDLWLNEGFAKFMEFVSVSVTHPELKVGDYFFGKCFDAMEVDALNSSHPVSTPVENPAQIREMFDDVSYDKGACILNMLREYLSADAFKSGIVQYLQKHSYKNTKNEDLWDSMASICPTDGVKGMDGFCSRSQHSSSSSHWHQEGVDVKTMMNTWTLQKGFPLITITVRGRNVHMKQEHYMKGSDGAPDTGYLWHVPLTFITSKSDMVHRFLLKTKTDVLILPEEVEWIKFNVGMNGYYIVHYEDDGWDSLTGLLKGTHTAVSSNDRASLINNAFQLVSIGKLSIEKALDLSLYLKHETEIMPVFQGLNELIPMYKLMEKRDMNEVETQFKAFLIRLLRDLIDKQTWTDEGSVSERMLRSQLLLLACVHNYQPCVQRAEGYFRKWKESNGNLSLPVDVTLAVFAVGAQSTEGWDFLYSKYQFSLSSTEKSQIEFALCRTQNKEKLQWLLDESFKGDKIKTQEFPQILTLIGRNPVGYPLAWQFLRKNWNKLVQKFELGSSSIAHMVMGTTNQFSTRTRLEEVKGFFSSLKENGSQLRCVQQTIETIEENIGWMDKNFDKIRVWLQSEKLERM
rRNA inh HTS: inhibitors of bacterial rRNA selective over humanized ribosomes; GFP signal change (wild-type ribosome), % (test concentration not listed); AID 720706; hit rate 1.6% among 350,000; E. coli WT GFP vs humanized-ribosome RFP mutants, fluorescence, 24 h; hits give low values; DMSO median 0, no signal -100;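 active means significant combined selectivity score with lowered wild-type GFP, culture density cut under 30%, mutant RFP and density less affected; inactive means any of these conditions unmet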
CASP6 VEID inh: blocks human caspase-6 cleavage activity; P55212; purified caspase-6, Z-VEID-R110 cleavage fluorescence; inhibition, % at 12.5 µM; hit rate 0.53% among 350,000; AID 686996;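 active means mean inhibition across replicates at least about 35%, with every replicate also reaching that limit, limit read from the data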
S100A4 inh HTS: inhibitors of human S100A4 binding to myosin IIA peptide; S100A4/TAMRA-MyoIIA peptide fluorescence polarization; inhibition, % at 10.7 µM; hit rate 0.14% among 360,000; AID 652163;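 active means mean inhibition of at least 70% across replicates, with every replicate also reaching that level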
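Test system: S100A4 monomer protein; Medium: HEPES pH 7.2 with CaCl2, KCl, NaCl, DTT, Triton; Probe or stimulus: TAMRA-labelled myosin IIA heavy-chain peptide probe, 5 nM; Doses: one dose per compound; Times: polarization read 5 min after assay mix addition, stable 5–60 min; Benchmarks: neutral control DMSO, positive control TFP.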
Hits are given with their value. An excerpt weighted towards active compounds, which were near 2.4% of everything screened.

O=C(Nc1cccc(Cl)c1)N[C@@H]1CC[C@@H](CCNC(=O)C2CCCCC2)O[C@@H]1CO was read as ARNT-TACC3 inh inactive, PGC1a acetyl inh inactive, ERAP1 inh inactive, rRNA inh HTS inactive, CASP6 VEID inh inactive and S100A4 inh HTS inactive.
C[C@H](CO)N1C[C@H](C)[C@@H](CN(C)S(=O)(=O)c2ccc(Cl)cc2)Oc2ccc(N(C)C)cc2CC1=O was read as ARNT-TACC3 inh inactive, PGC1a acetyl inh inactive, ERAP1 inh inactive, rRNA inh HTS inactive, CASP6 VEID inh inactive and S100A4 inh HTS inactive.
COc1ccccc1S(=O)(=O)Nc1ccc2c(c1)OC[C@@H](C)NC[C@H](C)[C@@H](OC)CN(C)C2=O was read as ARNT-TACC3 inh inactive, PGC1a acetyl inh inactive, ERAP1 inh inactive, rRNA inh HTS inactive, CASP6 VEID inh inactive and S100A4 inh HTS inactive.
For CN1[C@@H]2Cn3c(ccc(-c4ccc(F)cc4)c3=O)[C@H]1[C@@H](C(=O)NC1CCC1)[C@@H]2CO the results were rRNA inh HTS inactive.
For Cc1nc2c(-c3ccccc3)c(C)[nH]n2c(=O)c1Cc1ccccc1 the results were PGC1a acetyl inh inactive, ERAP1 inh inactive, rRNA inh HTS inactive, CASP6 VEID inh inactive and S100A4 inh HTS inactive.
`CCOC(=O)c1cnc2c(c(C)nn2C)c1Oc1ccccc1F` gave ARNT-TACC3 inh inactive, PGC1a acetyl inh inactive, ERAP1 inh inactive, rRNA inh HTS -32, CASP6 VEID inh inactive and S100A4 inh HTS inactive.
For COc1cc(/C=C/C(=O)OCN2C(=O)c3ccccc3C2=O)ccc1OC(F)F the results were ARNT-TACC3 inh inactive, ERAP1 inh inactive, rRNA inh HTS inactive, CASP6 VEID inh inactive and S100A4 inh HTS inactive.
`Cc1cc(C)c2nc(NNC(=O)c3ccc(S(=O)(=O)N4CCc5ccccc5C4)cc3)sc2c1` gave ARNT-TACC3 inh inactive, ERAP1 inh inactive, rRNA inh HTS inactive, CASP6 VEID inh inactive and S100A4 inh HTS inactive.
CC[N+](CC)(CC#Cc1ccccc1)CC#Cc1ccccc1 was read as ARNT-TACC3 inh inactive, ERAP1 inh inactive, rRNA inh HTS -45, CASP6 VEID inh inactive and S100A4 inh HTS inactive.
Nc1nnnn1CC(=O)N/N=C/c1cccs1 was read as ARNT-TACC3 inh inactive, PGC1a acetyl inh inactive, ERAP1 inh inactive, rRNA inh HTS inactive, CASP6 VEID inh inactive and S100A4 inh HTS inactive.
For CCC(=O)N(C1=C(NC)C(=O)c2ccccc2C1=O)C(C)C the results were ARNT-TACC3 inh inactive, ERAP1 inh inactive, rRNA inh HTS inactive, CASP6 VEID inh 71.6 and S100A4 inh HTS inactive.
`O=C(Nc1nnc2n1CCS2)c1ccco1` gave ARNT-TACC3 inh 45.3, PGC1a acetyl inh inactive, ERAP1 inh inactive, rRNA inh HTS inactive, CASP6 VEID inh inactive and S100A4 inh HTS inactive.
`O=C(C[C@@H]1CC[C@@H](NC(=O)CN2CCOCC2)[C@H](CO)O1)NCCc1ccncc1` gave ARNT-TACC3 inh inactive, PGC1a acetyl inh inactive, ERAP1 inh inactive, rRNA inh HTS inactive, CASP6 VEID inh inactive and S100A4 inh HTS inactive.
COc1ccc2c(c1)c(CCN1C(=O)c3ccccc3C1=O)cn2C(=O)c1ccco1 was read as ARNT-TACC3 inh inactive, PGC1a acetyl inh inactive, ERAP1 inh inactive, rRNA inh HTS inactive, CASP6 VEID inh 37.7 and S100A4 inh HTS inactive.
`CC(=O)N1CCN(c2cc(N3CCCC3)c(F)cc2[N+](=O)[O-])CC1` gave ARNT-TACC3 inh inactive, PGC1a acetyl inh inactive, ERAP1 inh inactive, rRNA inh HTS -19, CASP6 VEID inh inactive and S100A4 inh HTS inactive.
O=C(Cc1c(Cl)cccc1Cl)Nc1cccc(S(=O)(=O)N2CCOCC2)c1 was read as ARNT-TACC3 inh inactive, ERAP1 inh inactive, rRNA inh HTS -23, CASP6 VEID inh inactive and S100A4 inh HTS inactive.
For O=C(NCC[C@@H]1CC[C@@H](NC(=O)c2ccc3c(c2)OCO3)[C@H](CO)O1)Nc1cc(F)ccc1F the results were ARNT-TACC3 inh inactive, PGC1a acetyl inh inactive, ERAP1 inh inactive, rRNA inh HTS inactive, CASP6 VEID inh inactive and S100A4 inh HTS inactive.
For O=C(/C=C/c1ccco1)OCC(=O)N1CCCCC1 the results were ARNT-TACC3 inh inactive, PGC1a acetyl inh inactive, ERAP1 inh inactive, rRNA inh HTS inactive, CASP6 VEID inh 50 and S100A4 inh HTS inactive.
For Cc1noc(C)c1COc1ccccc1C(=O)N(C)CC(=O)Nc1ccc(F)c(F)c1F the results were ARNT-TACC3 inh inactive, ERAP1 inh inactive, rRNA inh HTS inactive, CASP6 VEID inh 53 and S100A4 inh HTS inactive.
Screening Cc1nnn(-c2nonc2N)c1C(=O)NNC(=O)c1ccc(Cl)c(Cl)c1 returned ARNT-TACC3 inh inactive, PGC1a acetyl inh inactive, rRNA inh HTS -26.1, CASP6 VEID inh inactive and S100A4 inh HTS inactive.
Screening COC(=O)C[C@H]1C[C@H]2c3cc(N(C)C)ccc3O[C@H]2[C@H](CO)O1 returned ARNT-TACC3 inh inactive, PGC1a acetyl inh inactive, ERAP1 inh inactive, rRNA inh HTS inactive, CASP6 VEID inh inactive and S100A4 inh HTS inactive.
O=C(NCCN1CCOCC1)c1ccc2c(c1)N(Cc1cccc(F)c1)C(=O)c1ccccc1S2 was read as ARNT-TACC3 inh inactive, PGC1a acetyl inh inactive, ERAP1 inh inactive, rRNA inh HTS inactive, CASP6 VEID inh inactive and S100A4 inh HTS inactive.
O=C(c1cccc(F)c1)N1CCN(C(=O)c2cc3nc(-c4ccco4)cc(C(F)(F)F)n3n2)CC1 was read as ARNT-TACC3 inh inactive, ERAP1 inh inactive, rRNA inh HTS inactive, CASP6 VEID inh inactive and S100A4 inh HTS inactive.
`CCC(NC(=O)CCc1c(C)c2cc3c(-c4ccccc4)coc3cc2oc1=O)C(=O)O` (stereo unspecified) gave ARNT-TACC3 inh inactive, PGC1a acetyl inh inactive, ERAP1 inh inactive, rRNA inh HTS inactive, CASP6 VEID inh inactive and S100A4 inh HTS inactive.
Screening Cn1cnc([N+](=O)[O-])c1S(=O)(=O)Nc1ccccc1 returned ARNT-TACC3 inh inactive, PGC1a acetyl inh inactive, ERAP1 inh inactive, rRNA inh HTS inactive, CASP6 VEID inh 42 and S100A4 inh HTS inactive.
`c1ccc(CCNc2ncnc3c2cnn3-c2ccccc2)cc1` gave ARNT-TACC3 inh inactive, PGC1a acetyl inh inactive, ERAP1 inh inactive, rRNA inh HTS -53, CASP6 VEID inh inactive and S100A4 inh HTS inactive.
Screening CCN(C(=O)Nc1cccc(Cl)c1)c1ccccc1 returned ARNT-TACC3 inh inactive, PGC1a acetyl inh inactive, ERAP1 inh inactive, rRNA inh HTS inactive, CASP6 VEID inh inactive and S100A4 inh HTS inactive.
`CC(=O)N1[C@H](CO)[C@H](c2ccc(-c3cccnc3)cc2)[C@H]1CNC(=O)C1CC1` gave PGC1a acetyl inh inactive, ERAP1 inh inactive, rRNA inh HTS inactive, CASP6 VEID inh inactive and S100A4 inh HTS inactive.
`O=C(Nc1ccc(F)cc1)c1ccc(CSc2ccccc2)o1` gave ARNT-TACC3 inh inactive, ERAP1 inh inactive, rRNA inh HTS inactive, CASP6 VEID inh inactive and S100A4 inh HTS inactive.

Screens deposited in PubChem by Broad Institute.
